Test results from ChEMBL document CHEMBL1137740, “Design, cytotoxic and fluorescent properties of novel N-phosphorylalkyl substituted E,E-3,5-bis(arylidene)piperid-4-ones” (Eur J Med Chem, 2009).

Key:
A549 [1] = experiment: Cytotoxicity against human A549 cells after 72 hrs by MTT assay; type: functional, cell-based; conditions: A549, 72 h
How it was run: (§1)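 Cells grown in RPMI-1640 with 10% FBS, 2 mM L-glutamine and gentamicin. Seeded at 1×10^4 cells/well and allowed to attach overnight at 37 °C, 5% CO2. Compounds dissolved in DMSO and diluted into FBS-free medium, tested at 5×10^-5, 10^-5, 10^-6 and 10^-7 M. After 72 h, MTT added for 3 h at 37 °C. Formazan dissolved in DMSO and OD read at 590 nm. Viability expressed versus untreated controls, triplicates. IC50 determined graphically; melphalan as positive control.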

PC-3 [2] = experiment: Cytotoxicity against human PC3 cells after 72 hrs by MTT assay; type: functional, cell-based; conditions: PC-3, 72 h; how it was run: as §1
SK-OV-3 [3] = experiment: Cytotoxicity against human Scov3 cells after 72 hrs by MTT assay; type: functional, cell-based; conditions: SK-OV-3, 72 h; how it was run: as §1
[4] = Cytotoxicity against human Caov3 cells after 72 hrs by MTT assay; type: functional, cell-based; conditions: Caov-3, 72 h; how it was run: as §1
[5] = Cytotoxicity against human Caov3 cells at 50 uM after 72 hrs by MTT assay; type: functional; conditions: Caov-3, 72 h
SK-OV-3 [6] = experiment: Cytotoxicity against human Scov3 cells at 50 uM after 72 hrs by MTT assay; type: functional; conditions: SK-OV-3, 72 h
A549 [7] = experiment: Cytotoxicity against human A549 cells at 50 uM after 72 hrs by MTT assay; type: functional; conditions: A549, 72 h
PC-3 [8] = experiment: Cytotoxicity against human PC3 cells at 50 uM after 72 hrs by MTT assay; type: functional; conditions: PC-3, 72 h

Row | Compound | IC50 (A549 [1]) | IC50 (PC-3 [2]) | IC50 (SK-OV-3 [3]) | IC50 [4] | inhibition at 50 µM [5] | inhibition at 50 µM (SK-OV-3 [6]) | inhibition at 50 µM (A549 [7]) | inhibition at 50 µM (PC-3 [8])
1 | O=C1/C(=C/c2ccc([N+](=O)[O-])cc2)CNC/C1=C\c1ccc([N+](=O)[O-])cc1 | 400 nM | 1540 nM | 2500 nM | 1030 nM |  |  |  | 
2 | O=C1/C(=C/c2ccc(F)cc2)CNC/C1=C\c1ccc(F)cc1 | 800 nM | 6000 nM | 6500 nM |  | < 50% |  |  | 
3 | CN(C)c1ccc(/C=C2\CNC/C(=C\c3ccc(N(C)C)cc3)C2=O)cc1 | 1400 nM | 15000 nM | 14000 nM |  | < 50% |  |  | 
4 | CCOP(=O)(CCCN1C/C(=C\c2ccc(N(C)C)cc2)C(=O)/C(=C/c2ccc(N(C)C)cc2)C1)OCC |  |  |  |  | < 50% | < 50% | < 50% | < 50%
5 | CCOP(=O)(CCCCN1C/C(=C\c2ccc(N(C)C)cc2)C(=O)/C(=C/c2ccc(N(C)C)cc2)C1)OCC |  |  |  |  | < 50% | < 50% | < 50% | < 50%
6 | CCOP(=O)(CCN1C/C(=C\c2ccc(N(C)C)cc2)C(=O)/C(=C/c2ccc(N(C)C)cc2)C1)OCC |  |  |  |  | < 50% | < 50% | < 50% | < 50%
7 | CCOP(=O)(CCN1C/C(=C\c2ccc([N+](=O)[O-])cc2)C(=O)/C(=C/c2ccc([N+](=O)[O-])cc2)C1)OCC | 1000 nM | 1320 nM | 2010 nM | 5050 nM |  |  |  | 
8 | CCOP(=O)(CCCN1C/C(=C\c2ccc([N+](=O)[O-])cc2)C(=O)/C(=C/c2ccc([N+](=O)[O-])cc2)C1)OCC | 7120 nM | 710 nM | 900 nM | 5620 nM |  |  |  | 
9 | CCOP(=O)(CN1C/C(=C\c2ccc(N(C)C)cc2)C(=O)/C(=C/c2ccc(N(C)C)cc2)C1)OCC |  | 30000 nM |  |  | < 50% | < 50% | < 50% | 
10 | CCOP(=O)(CN1C/C(=C\c2ccc(F)cc2)C(=O)/C(=C/c2ccc(F)cc2)C1)OCC | 8050 nM | 3000 nM | 2100 nM | 10200 nM |  |  |  | 
11 | CCOP(=O)(CN1C/C(=C\c2ccc([N+](=O)[O-])cc2)C(=O)/C(=C/c2ccc([N+](=O)[O-])cc2)C1)OCC | 1000 nM | 1400 nM | 1520 nM | 5030 nM |  |  |  | 
12 | CCOP(=O)(CCCN1C/C(=C\c2ccc(F)cc2)C(=O)/C(=C/c2ccc(F)cc2)C1)OCC | 9070 nM | 1820 nM | 2800 nM | 8500 nM |  |  |  | 
13 | CCOP(=O)(CCN1C/C(=C\c2ccc(F)cc2)C(=O)/C(=C/c2ccc(F)cc2)C1)OCC | 1020 nM | 4010 nM | 1640 nM | 10000 nM |  |  |  | 
14 | CCOP(=O)(CCCCN1C/C(=C\c2ccc([N+](=O)[O-])cc2)C(=O)/C(=C/c2ccc([N+](=O)[O-])cc2)C1)OCC | 3000 nM | 1200 nM | 4100 nM | 1010 nM |  |  |  | 
15 | N[C@@H](Cc1ccc(N(CCCl)CCCl)cc1)C(=O)O [MELPHALAN] | 50000 nM | 70000 nM | 60000 nM | 20000 nM |  |  |  | 
